Activity calls are given as the source filed them. No cut-off for these calls is given here.
Columns and labels:
A549 [1] = assay: Induction of apoptosis in human A549 cells assessed as intraneucleosomal DNA fragmentation at 6.5 uM after 24 to 48 hrs by agarose gel electrophoresis technique; format: functional, cell-based
How it was run: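 After 24 h and 48 h at 6.5 µM, A549 cells were pelleted, washed in PBS and lysed. The supernatant was treated with SDS and RNase A for 2 h at 56 °C, then proteinase K. DNA was precipitated with ammonium acetate and ice-cold ethanol at −80 °C for 1 h, washed in 80% ethanol, dissolved in TE, and run on 2% agarose gel.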

A549 [2] = assay: Induction of apoptosis in human A549 cells assessed as apoptotic bodies formation at 6.5 uM after 24 to 48 hrs by Hoechst 33342 staining; format: functional, cell-based
How it was run: (§1)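 A549 cells were grown 24 h on coverslips at 10,000 cells, then exposed to 6.5 µM for 24 h and 48 h, with 0.001% DMSO vehicle controls. Hoechst 33342 (0.5 µg/mL) with 4% paraformaldehyde was applied for 30 min at 37 °C. Random fields were examined by fluorescence microscopy, scoring relative fluorescence and nuclear fragmentation.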

A549 [3] = assay: Induction of apoptosis in human A549 cells assessed as cytoplasmic condensation at 6.5 uM after 24 to 48 hrs by Hoechst 33342 staining; format: functional, cell-based; how it was run: as §1
A549 [4] = assay: Induction of apoptosis in human A549 cells assessed as nuclear fragmentation at 6.5 uM after 24 to 48 hrs by Hoechst 33342 staining; format: functional, cell-based; how it was run: as §1
A549 [5] = assay: Growth inhibition of human A549 cells; format: functional, cell-based
How it was run: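 MTT reduction assay. Cells were seeded at 1 × 10^4 per well in DMEM with 10% FBS and pre-incubated 24 h at 37 °C under CO2. Compounds were diluted in medium and incubated 24 h. Medium was then removed, MTT (5 mg/mL stock) added for 4 h, formazan dissolved in DMSO, and absorbance read at 540 nm.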

A549 [6] = assay: Induction of cell cycle arrest in human A549 cells assessed as accumulation at G0/G1 phase at 6.5 uM after 24 hrs by propidium iodide staining-based FACS analysis (reference value: 56.26 %); format: functional
How it was run: (§2)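 A549 cells (1 × 10^6) in six-well plates received 6.5 µM (final) for 24 h or 48 h. Floating and adherent cells were fixed in 70% ethanol, washed in PBS, then stained for 20 min with 50 µg/mL propidium iodide in hypotonic citrate/Triton X-100 buffer with DNase-free RNase A. Cells were analysed by FACS.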

A549 [7] = assay: Induction of cell cycle arrest in human A549 cells assessed as accumulation at S phase at 6.5 uM after 24 hrs by propidium iodide staining-based FACS analysis (reference value: 19.21 %); format: functional; how it was run: as §2
A549 [8] = assay: Induction of cell cycle arrest in human A549 cells assessed as accumulation at G2/M phase at 6.5 uM after 24 hrs by propidium iodide staining-based FACS analysis (reference value: 20.92 %); format: functional; how it was run: as §2
A549 [9] = assay: Induction of cell cycle arrest in human A549 cells assessed as accumulation at S phase at 6.5 uM after 48 hrs by propidium iodide staining-based FACS analysis (reference value: 19.21 %); format: functional; how it was run: as §2
HEK293 = assay: Cytotoxicity against human HEK293 cells after 48 hrs by MTT assay; format: cell-based; details: hek293, 48 h
How it was run: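 HEK-293 cells were seeded at 1 × 10^4 cells/well in DMEM with 10% FBS and held 24 h at 37 °C under CO2. Compound diluted in culture medium was added for 48 h. MTT (5 mg/mL stock) was then added for 4 h, formazan dissolved in DMSO, and absorbance read at 540 nm.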

A549 [10] = assay: Induction of apoptosis in human A549 cells assessed as viable cells at 6.5 uM after 24 hrs using Annexin V-FITC and PI staining by flow cytometry (reference value: 11.1 %); format: functional; details: A549, 24 h, read-out: Activity
A549 [11] = assay: Induction of apoptosis in human A549 cells assessed as apoptotic cells at 6.5 uM after 24 hrs using Annexin V-FITC and PI staining by flow cytometry (reference value: 2.6 %); format: functional
A549 [12] = assay: Induction of apoptosis in human A549 cells assessed as late apoptotic cells at 6.5 uM after 24 hrs using Annexin V-FITC and PI staining by flow cytometry (reference value: 85.7 %); format: functional
A549 [13] = assay: Induction of apoptosis in human A549 cells assessed as viable cells at 6.5 uM after 48 hrs using Annexin V-FITC and PI staining by flow cytometry (reference value: 11.1 %); format: functional; details: A549, 48 h, read-out: Activity
A549 [14] = assay: Induction of apoptosis in human A549 cells assessed as apoptotic cells at 6.5 uM after 48 hrs using Annexin V-FITC and PI staining by flow cytometry (reference value: 2.6 %); format: functional
A549 [15] = assay: Induction of apoptosis in human A549 cells assessed as late apoptotic cells at 6.5 uM after 48 hrs using Annexin V-FITC and PI staining by flow cytometry (reference value: 85.7 %); format: functional
K562 = assay: Cytotoxicity against human K562 cells; format: functional
How it was run: (§3)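 NCI 60-cell panel second-stage testing by NCI standard procedures. Compound was dissolved in DMSO and tested at five 10-fold dilutions: 10^-4, 10^-5, 10^-6, 10^-7 and 10^-8 M.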

A549 [16] = assay: Cytotoxicity against human A549 cells; format: functional
EKVX = assay: Cytotoxicity against human EKVX cells; format: functional; how it was run: as §3
HOP-62 = assay: Cytotoxicity against human HOP62 cells; format: functional; how it was run: as §3
NCI-H23 = assay: Cytotoxicity against human NCI-H23 cells; format: functional; how it was run: as §3
NCI-H322M = assay: Cytotoxicity against human NCI-H322M cells; format: functional; how it was run: as §3
NCI-H522 = assay: Cytotoxicity against human NCI-H522 cells; format: functional; how it was run: as §3
HCT-15 = assay: Cytotoxicity against human HCT15 cells; format: functional; how it was run: as §3
HT-29 = assay: Cytotoxicity against human HT-29 cells; format: functional; how it was run: as §3
SF-539 = assay: Cytotoxicity against human SF539 cells; format: functional; how it was run: as §3
SNB-19 = assay: Cytotoxicity against human SNB19 cells; format: functional
How it was run: (§4)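 NCI 60-cell-line panel protocol. Primary screen used a single 10^-5 M concentration with 48 h incubation, and percent growth was read against untreated cells by sulforhodamine B protein staining. The five-dose follow-up used a DMSO solution at five 10-fold dilutions from 10^-4 to 10^-8 M.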

SNB-75 = assay: Cytotoxicity against human SNB75 cells; format: functional; how it was run: as §4
U-251 = assay: Cytotoxicity against human U251 cells; format: functional; how it was run: as §4
PC-3 = assay: Cytotoxicity against human PC3 cells; format: functional; how it was run: as §3
DU-145 = assay: Cytotoxicity against human DU145 cells; format: functional; how it was run: as §3
Malme-3M = assay: Cytotoxicity against human MALME-3M cells; format: functional; how it was run: as §3
SK-MEL-2 = assay: Cytotoxicity against human SK-MEL-2 cells; format: functional; how it was run: as §3
SK-MEL-5 = assay: Cytotoxicity against human SK-MEL-5 cells; format: functional; how it was run: as §4
OVCAR-8 = assay: Cytotoxicity against human OVCAR8 cells; format: functional; how it was run: as §3
ACHN = assay: Cytotoxicity against human ACHN cells; format: functional; how it was run: as §3
RXF 393 = assay: Cytotoxicity against human RXF393 cells; format: functional; how it was run: as §3
SN12C = assay: Cytotoxicity against human SN12C cells; format: functional; how it was run: as §4
MCF7 = assay: Cytotoxicity against human MCF7 cells; format: functional; how it was run: as §3
BT-549 = assay: Cytotoxicity against human BT549 cells; format: functional; how it was run: as §3

In the case of `O=C1Nc2ccccc2/C1=C\c1nc(-c2ccccc2F)n2ccccc12`, the Activity (A549 [1]) is reported as “Active”, the Activity (A549 [2]) is reported as “Active” and the Activity (A549 [3]) is reported as “Active”. The Activity (A549 [4]) was “Active”, the IC50 (A549 [5]) was 6.5 µM and the Activity (A549 [6]) was 66.2%. It also gave an Activity (A549 [7]) of 13.51%, an Activity (A549 [8]) of 17.46% and an Activity (A549 [9]) of 5.74%. The Activity (HEK293) was “Non-toxic”, the viability at 6.5 µM (A549 [10]) was 31.2% and the Activity (A549 [11]) was 61.5%. It also gave an Activity (A549 [12]) of 7.2%, a viability at 6.5 µM (A549 [13]) of 8.3% and an Activity (A549 [14]) of 87.4%. It also gave an Activity (A549 [15]) of 3.4%, a GI50 (K562) of 6.35 µM and a GI50 (A549 [16]) of 3.46 µM. It also gave a GI50 (EKVX) of 10.6 µM, a GI50 (HOP-62) of 2370 nM and a GI50 (NCI-H23) of 4.55 µM. The GI50 (NCI-H322M) was 4.16 µM, the GI50 (NCI-H522) was 2180 nM and the GI50 (HCT-15) was 13 µM. The GI50 (HT-29) was 3.5 µM, the GI50 (SF-539) was 3.1 µM and the GI50 (SNB-19) was 4.7 µM. The GI50 (SNB-75) was 1790 nM, the GI50 (U-251) was 2570 nM and the GI50 (PC-3) was 6.81 µM. It also gave a GI50 (DU-145) of 3.26 µM, a GI50 (Malme-3M) of 3.07 µM and a GI50 (SK-MEL-2) of 6.81 µM. It also gave a GI50 (SK-MEL-5) of 2800 nM, a GI50 (OVCAR-8) of 2490 nM and a GI50 (ACHN) of 3.3 µM. The GI50 (RXF 393) was 3.41 µM, the GI50 (SN12C) was 4.32 µM and the GI50 (MCF7) was 2100 nM. It also gave a GI50 (BT-549) of 3.36 µM.

Source: ChEMBL document CHEMBL1799966, “Synthesis and anticancer activity of oxindole derived imidazo[1,5-a]pyrazines” (Eur J Med Chem, 2011)
